Key:
Format in all cases: functional
MCF7 [1] = experiment: Estrogenic activity in human MCF7 cells assessed as drug level causing stimulation of cell proliferation equivalent to 100 pM estradiol after 96 hrs by alamar blue assay
How it was run: (§1)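 Cells seeded at 10^4 per well in phenol red-free RPMI with 5% DCC-treated FBS. Compounds added in DMSO (vehicle control 1% DMSO) for 96 h at 37 °C, 5% CO2, with serial estradiol dilutions run alongside. Alamar Blue for 3 h, fluorescence ex 530/em 590 nm. Estradiol-equivalent concentration fitted by linear regression from at least five concentrations in quadruplicate.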

T47D [2] = experiment: Estrogenic activity in luciferase transfected human T47D cells assessed as drug level causing stimulation of cell proliferation equivalent to 10 pM estradiol by luciferase reporter gene assay
How it was run: (§2)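 Reporter assay in MCF-7 or T47D cells transiently transfected with luciferase. Compounds tested from 0.01 to 10 µM. Luciferase induction is expressed as the compound concentration equivalent to the 10 or 100 pM estradiol response. Values come from linear regression over at least five concentrations in quadruplicate.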

T47D [3] = experiment: Estrogenic activity in human T47D cells assessed as drug level causing stimulation of cell proliferation equivalent to 10 pM estradiol after 96 hrs by alamar blue assay; how it was run: as §1
T47D [4] = experiment: Estrogenic activity in luciferase transfected human T47D cells assessed as drug level causing stimulation of cell proliferation equivalent to 100 pM estradiol by luciferase reporter gene assay; how it was run: as §2
MCF7 [5] = experiment: Estrogenic activity in luciferase transfected human MCF7 cells assessed as drug level causing stimulation of cell proliferation equivalent to 10 pM estradiol by luciferase reporter gene assay; how it was run: as §2
T47D [6] = experiment: Estrogenic activity in human T47D cells assessed as drug level causing stimulation of cell proliferation equivalent to 100 pM estradiol after 96 hrs by alamar blue assay; how it was run: as §1
MCF7 [7] = experiment: Estrogenic activity in human MCF7 cells assessed as drug level causing stimulation of cell proliferation equivalent to 10 pM estradiol after 96 hrs by alamar blue assay; how it was run: as §1
MCF7 [8] = experiment: Estrogenic activity in luciferase transfected human MCF7 cells assessed as drug level causing stimulation of cell proliferation equivalent to 100 pM estradiol by luciferase reporter gene assay; how it was run: as §2

Compound | Activity (MCF7 [1]) | Activity (T47D [2]) | Activity (T47D [3]) | Activity (T47D [4]) | Activity (MCF7 [5]) | Activity (T47D [6]) | Activity (MCF7 [7]) | Activity (MCF7 [8])
COc1c(C/C=C/c2ccccc2)ccc(O)c1O [HYDROXYOBUSTYRENE] | >100 µM | >100 µM | 5.1 µM | >100 µM | >100 µM | >100 µM | >100 µM | >100 µM
O=C1C[C@@H](c2ccc(O)cc2)Oc2cc(O)ccc21 [LIQUIRTIGENIN] | 0.65 µM | 0.01 µM | 0.64 µM | 5.9 µM | 0.01 µM | >100 µM | 0.1 µM | 0.01 µM
COc1ccc(C2COc3cc(O)ccc3C2=O)c(O)c1 (centres undefined) | 45.3 µM | 7.3 µM | 1.5 µM | >100 µM | >100 µM | 33.7 µM | 5.7 µM | >100 µM
COc1ccc(-c2coc3cc(O)cc(O)c3c2=O)c(OC)c1O [KHRINONE C] | 93.3 µM | 0.2 µM | 0.2 µM | 2 µM | >100 µM | 8.6 µM | 4.5 µM | >100 µM
COc1ccc([C@@H]2COc3cc(O)ccc3C2)c(OC)c1O | >100 µM | 6.3 µM | 0.4 µM | >100 µM | 0.9 µM | 6.4 µM | >100 µM | 7.8 µM
COc1ccc([C@H]2COc3cc(O)ccc3C2=O)c(OC)c1O | 9.4 µM | 0.6 µM | 2.1 µM | >100 µM | >100 µM | 8.9 µM | 2.1 µM | >100 µM
COc1cc(O)c(-c2coc3cc(O)ccc3c2=O)cc1O [KHRINONE A] | >100 µM | 5.6 µM | >100 µM | 8.4 µM | >100 µM | >100 µM | >100 µM | >100 µM
COc1ccc(-c2coc3cc(O)cc(O)c3c2=O)cc1 [BIOCHANIN] | 3.8 µM | 0.01 µM | 0.3 µM | 0.01 µM | >100 µM | 0.5 µM | 0.3 µM | >100 µM

Reference: ChEMBL document CHEMBL1153749, “Flavonoids from the heartwood of the Thai medicinal plant Dalbergia parviflora and their effects on estrogenic-responsive human breast cancer cells” (2009)
